How the values were obtained:
Format in all cases: cell-based
[1] = biological target: Serine/threonine-protein kinase PAK 2 (Homo sapiens) (UniProt Q13177); test: Inhibition of PAK2 in human SKCO1 cells at 1 uM after 4 hrs using biotin labeled IGQGASGTVFTATDVALGQEVAIKQINLQK probe by mass-spectrometric analysis relative to control
Summary of the method: (§1)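 Live SK-CO-1 cells exposed to compound at 1 μM or DMSO for 4 h (KiNativ). Lysates then labeled with lysine-reactive ATP/ADP-biotin probe, and probe-labeled kinase peptides quantified by mass spectrometry. Percent inhibition of probe-dependent recovery calculated relative to DMSO-treated cells.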

[2] = biological target: T1, Dual specificity mitogen-activated protein kinase kinase 7 (Homo sapiens) (UniProt O14733); test: Inhibition of MAP2K7 in human SKCO1 cells at 1 uM after 4 hrs using biotin labeled DVKPSNILLDER probe by mass-spectrometric analysis relative to control
T1 sequence (whole entry): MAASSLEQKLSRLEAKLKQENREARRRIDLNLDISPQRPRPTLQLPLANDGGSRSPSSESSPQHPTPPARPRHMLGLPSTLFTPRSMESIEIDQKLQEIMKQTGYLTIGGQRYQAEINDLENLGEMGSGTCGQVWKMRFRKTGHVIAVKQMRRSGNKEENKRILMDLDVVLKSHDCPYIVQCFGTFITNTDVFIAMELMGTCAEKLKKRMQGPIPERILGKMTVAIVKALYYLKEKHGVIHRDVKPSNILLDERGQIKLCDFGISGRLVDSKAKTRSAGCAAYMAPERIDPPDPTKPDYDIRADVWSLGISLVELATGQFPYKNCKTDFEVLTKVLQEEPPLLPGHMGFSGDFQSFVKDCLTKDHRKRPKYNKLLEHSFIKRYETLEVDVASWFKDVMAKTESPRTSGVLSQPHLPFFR

[3] = biological target: Mitogen-activated protein kinase kinase kinase 1 (Homo sapiens) (UniProt Q13233); test: Inhibition of MAP3K1 in human SKCO1 cells at 1 uM after 4 hrs using biotin labeled DVKGANLLIDSTGQR probe by mass-spectrometric analysis relative to control
[4] = biological target: Cyclin-dependent kinase 11B (Homo sapiens) (UniProt P21127); test: Inhibition of PITSLRE in human SKCO1 cells at 1 uM after 4 hrs using biotin labeled DLKTSNLLLSHAGILK probe by mass-spectrometric analysis relative to control; summary of the method: as §1
[5] = biological target: T2, Non-receptor tyrosine-protein kinase TNK1 (Homo sapiens) (UniProt Q13470); test: Inhibition of TNK1 in human SKCO1 cells at 1 uM after 4 hrs using biotin labeled SVPVAVKSLR probe by mass-spectrometric analysis relative to control; summary of the method: as §1
T2 sequence (whole entry): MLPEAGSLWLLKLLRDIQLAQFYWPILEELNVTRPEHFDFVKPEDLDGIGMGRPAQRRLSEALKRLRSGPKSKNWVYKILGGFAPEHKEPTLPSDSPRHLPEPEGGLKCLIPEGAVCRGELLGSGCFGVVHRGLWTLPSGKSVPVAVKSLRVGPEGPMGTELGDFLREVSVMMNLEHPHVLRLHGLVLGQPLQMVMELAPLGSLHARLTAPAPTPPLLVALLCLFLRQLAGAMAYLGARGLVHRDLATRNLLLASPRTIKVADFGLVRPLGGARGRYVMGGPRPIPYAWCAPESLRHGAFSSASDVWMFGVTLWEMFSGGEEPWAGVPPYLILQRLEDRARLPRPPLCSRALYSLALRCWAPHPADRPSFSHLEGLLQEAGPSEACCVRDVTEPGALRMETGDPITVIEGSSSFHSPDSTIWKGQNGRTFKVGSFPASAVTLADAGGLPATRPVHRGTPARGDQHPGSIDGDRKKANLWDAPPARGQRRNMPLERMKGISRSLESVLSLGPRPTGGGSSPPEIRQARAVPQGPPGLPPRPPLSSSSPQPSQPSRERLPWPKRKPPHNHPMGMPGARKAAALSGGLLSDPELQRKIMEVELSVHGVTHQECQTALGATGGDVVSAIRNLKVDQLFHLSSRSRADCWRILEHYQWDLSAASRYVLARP

[6] = biological target: Serine/threonine-protein kinase PRP4 homolog (Homo sapiens) (UniProt Q13523); test: Inhibition of PRP4 in human SKCO1 cells at 1 uM after 4 hrs using biotin labeled CNILHADIKPDNILVNESK probe by mass-spectrometric analysis relative to control; summary of the method: as §1
[7] = biological target: Glycogen synthase kinase-3 beta (Homo sapiens) (UniProt P49841); test: Inhibition of GSK3B in human SKCO1 cells at 1 uM after 4 hrs using biotin labeled DIKPQNLLLDPDTAVLK probe by mass-spectrometric analysis relative to control
[8] = biological target: Serine/threonine-protein kinase SMG1 (Homo sapiens) (UniProt Q96Q15); test: Inhibition of SMG1 in human SKCO1 cells at 1 uM after 4 hrs using biotin labeled DTVTIHSVGGTITILPTKTKPK probe by mass-spectrometric analysis relative to control; summary of the method: as §1
[9] = biological target: Cyclin-dependent kinase 18 (Homo sapiens) (UniProt Q07002); test: Inhibition of PCTAIRE3 in human SKCO1 cells at 1 uM after 4 hrs using biotin labeled DLKPQNLLINER probe by mass-spectrometric analysis relative to control; summary of the method: as §1
[10] = biological target: T3, Serine/threonine-protein kinase tousled-like 1 (Homo sapiens) (UniProt Q9UKI8); test: Inhibition of TLK1 in human SKCO1 cells at 1 uM after 4 hrs using biotin labeled YLNEIKPPIIHYDLKPGNILLVDGTACEIK probe by mass-spectrometric analysis relative to control; summary of the method: as §1
T3 sequence (whole entry): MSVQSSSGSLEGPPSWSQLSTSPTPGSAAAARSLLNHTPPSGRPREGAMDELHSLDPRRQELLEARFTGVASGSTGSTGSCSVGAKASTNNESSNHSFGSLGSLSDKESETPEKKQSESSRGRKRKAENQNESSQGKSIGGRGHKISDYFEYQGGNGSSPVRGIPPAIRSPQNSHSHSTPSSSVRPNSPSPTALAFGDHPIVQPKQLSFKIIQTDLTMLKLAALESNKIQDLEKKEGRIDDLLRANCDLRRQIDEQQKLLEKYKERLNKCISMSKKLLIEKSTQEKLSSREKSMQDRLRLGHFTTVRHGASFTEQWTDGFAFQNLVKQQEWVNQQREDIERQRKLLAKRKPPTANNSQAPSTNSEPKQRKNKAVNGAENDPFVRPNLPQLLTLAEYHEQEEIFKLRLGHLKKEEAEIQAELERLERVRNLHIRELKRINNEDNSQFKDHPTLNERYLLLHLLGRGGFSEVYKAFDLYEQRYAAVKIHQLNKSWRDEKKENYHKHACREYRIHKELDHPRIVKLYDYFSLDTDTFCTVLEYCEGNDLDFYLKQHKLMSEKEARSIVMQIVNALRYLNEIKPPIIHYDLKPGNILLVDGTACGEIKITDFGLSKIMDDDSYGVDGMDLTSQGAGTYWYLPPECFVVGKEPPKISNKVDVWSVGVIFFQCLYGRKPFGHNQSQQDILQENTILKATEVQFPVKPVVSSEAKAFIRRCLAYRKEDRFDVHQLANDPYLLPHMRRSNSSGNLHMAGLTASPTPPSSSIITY

Cyclin-dependent kinase 18 (Homo sapiens), sequence (Q07002 whole entry): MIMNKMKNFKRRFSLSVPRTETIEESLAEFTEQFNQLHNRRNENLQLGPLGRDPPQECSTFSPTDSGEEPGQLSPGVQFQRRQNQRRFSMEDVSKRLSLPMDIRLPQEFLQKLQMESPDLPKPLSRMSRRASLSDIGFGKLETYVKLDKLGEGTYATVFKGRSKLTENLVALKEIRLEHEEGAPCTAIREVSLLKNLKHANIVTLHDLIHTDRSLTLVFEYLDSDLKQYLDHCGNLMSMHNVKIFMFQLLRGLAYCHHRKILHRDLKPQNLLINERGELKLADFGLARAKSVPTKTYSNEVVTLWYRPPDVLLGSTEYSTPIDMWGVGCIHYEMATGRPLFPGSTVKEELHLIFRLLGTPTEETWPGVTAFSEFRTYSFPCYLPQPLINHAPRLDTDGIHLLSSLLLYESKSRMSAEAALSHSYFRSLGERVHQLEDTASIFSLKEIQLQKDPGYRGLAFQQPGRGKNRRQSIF
Glycogen synthase kinase-3 beta (Homo sapiens), sequence (P49841 whole entry, looked up): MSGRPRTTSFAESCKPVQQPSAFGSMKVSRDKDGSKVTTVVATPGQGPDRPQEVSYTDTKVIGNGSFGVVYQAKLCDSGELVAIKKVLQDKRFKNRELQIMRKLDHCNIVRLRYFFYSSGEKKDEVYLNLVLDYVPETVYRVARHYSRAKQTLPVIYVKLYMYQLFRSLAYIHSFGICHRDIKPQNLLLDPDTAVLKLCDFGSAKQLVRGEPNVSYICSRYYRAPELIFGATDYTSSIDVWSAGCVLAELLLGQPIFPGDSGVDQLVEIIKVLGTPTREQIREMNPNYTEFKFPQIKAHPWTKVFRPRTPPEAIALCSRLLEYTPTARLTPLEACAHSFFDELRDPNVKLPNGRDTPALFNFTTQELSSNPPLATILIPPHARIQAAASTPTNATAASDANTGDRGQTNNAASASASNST
Serine/threonine-protein kinase PRP4 homolog (Homo sapiens), sequence (Q13523 whole entry): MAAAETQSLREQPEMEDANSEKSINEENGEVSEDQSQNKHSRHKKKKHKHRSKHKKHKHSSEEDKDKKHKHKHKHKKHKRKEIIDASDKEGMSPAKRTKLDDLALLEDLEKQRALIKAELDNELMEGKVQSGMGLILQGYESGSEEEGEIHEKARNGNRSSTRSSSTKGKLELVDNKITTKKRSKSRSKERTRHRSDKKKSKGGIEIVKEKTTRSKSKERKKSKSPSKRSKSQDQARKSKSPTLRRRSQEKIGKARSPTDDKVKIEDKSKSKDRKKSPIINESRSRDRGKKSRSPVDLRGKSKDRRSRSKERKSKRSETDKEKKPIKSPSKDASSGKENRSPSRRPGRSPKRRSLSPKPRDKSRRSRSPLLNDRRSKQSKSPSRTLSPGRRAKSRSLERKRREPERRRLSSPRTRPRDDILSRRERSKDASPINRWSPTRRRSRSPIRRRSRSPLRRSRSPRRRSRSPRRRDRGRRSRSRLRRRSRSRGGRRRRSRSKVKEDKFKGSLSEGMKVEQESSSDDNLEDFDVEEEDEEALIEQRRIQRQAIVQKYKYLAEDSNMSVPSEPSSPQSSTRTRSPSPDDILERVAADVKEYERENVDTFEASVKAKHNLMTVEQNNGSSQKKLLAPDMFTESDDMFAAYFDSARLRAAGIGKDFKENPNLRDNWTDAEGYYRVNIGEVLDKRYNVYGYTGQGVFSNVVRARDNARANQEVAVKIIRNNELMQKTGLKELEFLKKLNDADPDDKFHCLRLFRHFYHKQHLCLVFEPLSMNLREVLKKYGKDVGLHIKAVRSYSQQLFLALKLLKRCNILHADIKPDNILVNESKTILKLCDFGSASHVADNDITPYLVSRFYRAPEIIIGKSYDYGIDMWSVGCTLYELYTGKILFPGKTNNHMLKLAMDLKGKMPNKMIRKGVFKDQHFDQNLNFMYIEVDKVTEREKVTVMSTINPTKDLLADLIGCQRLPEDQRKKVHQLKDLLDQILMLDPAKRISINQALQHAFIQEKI
Cyclin-dependent kinase 11B (Homo sapiens), sequence (P21127 whole entry): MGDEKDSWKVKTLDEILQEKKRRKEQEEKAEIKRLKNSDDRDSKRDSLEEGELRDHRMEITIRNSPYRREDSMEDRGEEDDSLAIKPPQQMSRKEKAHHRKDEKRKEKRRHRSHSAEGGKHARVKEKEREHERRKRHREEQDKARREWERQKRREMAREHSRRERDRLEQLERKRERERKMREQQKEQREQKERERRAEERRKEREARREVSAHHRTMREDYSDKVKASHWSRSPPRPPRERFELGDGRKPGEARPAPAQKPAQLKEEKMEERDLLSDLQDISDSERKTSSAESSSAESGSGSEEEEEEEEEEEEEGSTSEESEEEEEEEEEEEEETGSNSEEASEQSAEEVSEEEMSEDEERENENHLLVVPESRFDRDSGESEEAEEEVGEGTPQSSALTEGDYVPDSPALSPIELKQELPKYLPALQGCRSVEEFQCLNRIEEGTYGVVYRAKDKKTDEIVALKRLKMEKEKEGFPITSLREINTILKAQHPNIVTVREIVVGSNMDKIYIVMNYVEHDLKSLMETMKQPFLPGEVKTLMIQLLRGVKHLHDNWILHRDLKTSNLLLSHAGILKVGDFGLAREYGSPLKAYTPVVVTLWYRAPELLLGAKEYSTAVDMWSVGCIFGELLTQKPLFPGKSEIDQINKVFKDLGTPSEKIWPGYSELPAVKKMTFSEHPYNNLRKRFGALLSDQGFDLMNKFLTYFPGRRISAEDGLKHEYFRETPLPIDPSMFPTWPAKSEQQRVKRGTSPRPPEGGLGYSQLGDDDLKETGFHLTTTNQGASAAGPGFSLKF
Mitogen-activated protein kinase kinase kinase 1 (Homo sapiens), sequence (Q13233 whole entry): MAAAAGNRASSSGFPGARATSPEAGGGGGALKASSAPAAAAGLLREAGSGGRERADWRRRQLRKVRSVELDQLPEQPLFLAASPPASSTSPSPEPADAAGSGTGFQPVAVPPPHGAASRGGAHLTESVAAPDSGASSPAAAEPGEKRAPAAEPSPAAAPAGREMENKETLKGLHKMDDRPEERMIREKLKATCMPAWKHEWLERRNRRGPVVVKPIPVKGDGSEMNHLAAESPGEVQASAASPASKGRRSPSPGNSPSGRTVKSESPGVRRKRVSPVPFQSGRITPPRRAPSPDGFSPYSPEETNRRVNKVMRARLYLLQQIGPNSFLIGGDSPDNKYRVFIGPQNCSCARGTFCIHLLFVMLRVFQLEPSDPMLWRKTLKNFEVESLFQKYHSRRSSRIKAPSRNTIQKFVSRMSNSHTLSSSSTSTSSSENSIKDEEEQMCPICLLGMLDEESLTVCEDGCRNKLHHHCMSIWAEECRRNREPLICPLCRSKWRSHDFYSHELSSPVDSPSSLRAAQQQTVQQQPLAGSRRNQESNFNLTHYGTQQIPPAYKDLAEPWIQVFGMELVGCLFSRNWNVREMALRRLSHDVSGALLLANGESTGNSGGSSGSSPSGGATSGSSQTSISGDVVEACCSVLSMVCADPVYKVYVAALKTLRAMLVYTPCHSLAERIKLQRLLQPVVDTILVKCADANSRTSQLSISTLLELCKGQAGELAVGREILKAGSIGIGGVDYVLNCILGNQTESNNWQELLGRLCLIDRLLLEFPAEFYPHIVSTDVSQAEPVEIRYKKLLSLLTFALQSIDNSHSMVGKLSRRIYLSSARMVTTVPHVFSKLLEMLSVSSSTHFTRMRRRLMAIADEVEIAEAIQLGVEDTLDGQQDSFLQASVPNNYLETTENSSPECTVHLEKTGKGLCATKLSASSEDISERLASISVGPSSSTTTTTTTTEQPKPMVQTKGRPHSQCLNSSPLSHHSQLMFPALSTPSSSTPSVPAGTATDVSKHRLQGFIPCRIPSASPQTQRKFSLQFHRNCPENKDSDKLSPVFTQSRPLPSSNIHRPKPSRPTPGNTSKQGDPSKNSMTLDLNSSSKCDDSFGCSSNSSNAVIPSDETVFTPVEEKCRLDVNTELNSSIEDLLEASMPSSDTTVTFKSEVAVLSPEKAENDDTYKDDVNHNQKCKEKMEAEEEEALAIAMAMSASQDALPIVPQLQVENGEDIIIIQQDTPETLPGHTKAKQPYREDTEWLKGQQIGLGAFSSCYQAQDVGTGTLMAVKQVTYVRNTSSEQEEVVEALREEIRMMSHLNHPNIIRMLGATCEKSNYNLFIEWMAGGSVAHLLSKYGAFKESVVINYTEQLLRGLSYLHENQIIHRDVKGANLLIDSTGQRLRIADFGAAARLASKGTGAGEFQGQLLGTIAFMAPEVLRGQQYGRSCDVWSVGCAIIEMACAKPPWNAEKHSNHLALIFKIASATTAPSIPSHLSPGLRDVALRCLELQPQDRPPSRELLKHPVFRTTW
Serine/threonine-protein kinase PAK 2 (Homo sapiens), sequence (Q13177 whole entry): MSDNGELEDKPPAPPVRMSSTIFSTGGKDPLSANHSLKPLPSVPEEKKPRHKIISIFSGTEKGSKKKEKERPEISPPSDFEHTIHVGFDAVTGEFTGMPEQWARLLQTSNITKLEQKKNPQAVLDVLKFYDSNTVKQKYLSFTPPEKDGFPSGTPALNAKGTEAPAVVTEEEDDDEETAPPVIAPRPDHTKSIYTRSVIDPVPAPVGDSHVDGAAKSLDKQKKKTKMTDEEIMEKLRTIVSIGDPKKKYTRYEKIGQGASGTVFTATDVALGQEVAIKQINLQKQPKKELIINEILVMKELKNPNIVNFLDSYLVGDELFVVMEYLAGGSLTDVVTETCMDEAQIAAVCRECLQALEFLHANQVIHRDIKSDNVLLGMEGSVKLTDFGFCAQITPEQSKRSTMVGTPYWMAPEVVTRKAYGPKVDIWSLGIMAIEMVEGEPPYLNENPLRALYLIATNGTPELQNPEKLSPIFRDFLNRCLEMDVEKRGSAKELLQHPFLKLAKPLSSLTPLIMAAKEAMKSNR

| Structure (SMILES) | inhibition [1] [%] | inhibition [2] [%] | inhibition [3] [%] | inhibition [4] [%] | inhibition [5] [%] | inhibition [6] [%] | inhibition [7] [%] | inhibition [8] [%] | inhibition [9] [%] | inhibition [10] [%] |
| --- | --- | --- | --- | --- | --- | --- | --- | --- | --- | --- |
| C=CC(=O)Nc1ccccc1Oc1nc(Nc2cnn(CCOC)c2)ncc1Cl | 3 | 12.3 | 59.7 | -0.8 | 48.3 | 18.7 | 17 | 16.4 | -5.9 | 11.3 |
| C=CC(=O)Nc1ccccc1Nc1nc(Nc2ccc(N3CCN(C)CC3)cc2)ncc1Cl | -8.6 | 13.7 | 78.5 | -5.5 | 98.3 | 32.7 | -6.6 | 0.8 | -3.2 | 2.3 |
| COc1cc(O)c2c(c1)/C=C/C[C@H](O)[C@H](O)C(=O)/C=C\C[C@H](C)OC2=O | -3.9 | 18.6 | 51.4 | -1.4 | 13.9 | 15.4 | 3 | -8.2 | -6.3 | 19.3 |

From ChEMBL document CHEMBL4118021, “Studies of TAK1-centered polypharmacology with novel covalent TAK1 inhibitors” (Bioorg Med Chem, 2017)
